Bioassay records from PubChem.
Only a selection was taken, and hits are over-represented in it overall.
Yeast lifespan up: compounds extending yeast replicative lifespan, primary screen, S. cerevisiae, OD615; inhibition of the nicotinamide effect, % at 10 µM; S. cerevisiae growth with nicotinamide; deaD strain in restrictive glucose medium; 130,000 compounds, 0.68% hits;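 active = inhibition above a set limit, placed 3 SD over the median of all compounds, cut at about 26% in these data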
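Test system – modified budding yeast, DeaD strain · Compound – single dose 10 µM compound, 0.25% DMSO · Times – culture preincubation 4 h, compound exposure 48 h, both 30 °C · Detection – optical density (absorbance) at 615 nm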
PostGolgi yeast: phenotypic screen on post-Golgi transport, primary screen. inhibition, % at 10 µM. post-Golgi transport phenotypic cell assay. 98,000 compounds, 0.9% hits;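 note: yeast cells grown in 1536-well plates; yeast grown about 18 h at 30C before absorbance read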
PostGolgi ctrl: growth inhibition of yeast control strain, primary screen, counter-screen for post-Golgi transport modulator project. efflux-deficient yeast background strain, growth absorbance A615, 16 h. inhibition, % at 10 µM. 98,000 compounds, 5% hits. AID 738, 2007
BB579 growth dn: growth inhibitors of yeast BB579 in restrictive medium, primary screen, yeast lifespan-shortening project, S. cerevisiae; inhibition, % at 10 µM; 140,000 compounds, 0.51% hits; OD615, 48 h;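 active = inhibition above a set limit, 3 SD over the mean compound inhibition, cut at about 44% in these data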
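Test system: S. cerevisiae DeaD strain BB579 yeast; Medium: restrictive CSMM-D medium; Compound: one dose, 10 µM compound with 0.25% DMSO; Incubation: 4 h cell preincubation, 48 h compound exposure, 30 °C humidified; Signal: OD at 615 nm; Benchmarks: amphotericin B at 10 µg/mL as positive control.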
Large screens that a line does not name were inactive. Cut-off read from the data, not from the text of the source, unless noted: active = inhibition above about 30%; inactive = the rest.

CC(C)Oc1ccc(/C(O)=C2/C(=O)C(=O)N(CCN(C)C)C2c2cccs2)cc1 (configuration not stated)	none (no result: PostGolgi yeast, PostGolgi ctrl)
NC(=O)C1(N2CCCCC2)CCN(C(=S)Nc2cccc(Cl)c2)CC1	none (no result: PostGolgi yeast, PostGolgi ctrl)
CCS(=O)(=O)N1CCC(C(=O)N2CCOCC2)CC1	none
Cc1cccc(NS(=O)(=O)c2ccc(C3CCCCC3)cc2)c1	PostGolgi ctrl 50
O=C(Nc1ccsc1C(=O)NC1CCCCC1)c1ccccc1	none
Cc1ccc(C(C(=O)NC2CCCCC2)N(Cc2ccco2)C(=O)Cn2cnc3ccccc32)cc1 (configuration not stated)	none (no result: Yeast lifespan up, PostGolgi yeast, PostGolgi ctrl)
N#Cc1ccccc1Sc1ccccc1C(=O)Nc1ccc2ccccc2c1	none (no result: PostGolgi yeast, PostGolgi ctrl)
CCOC(=O)CSC1=C(C#N)C(c2ccc3c(c2)OCO3)CC(=O)N1 (configuration not stated)	none
CN1CCN(CC(=O)Nc2ccc(Cl)cc2Cl)CC1	Yeast lifespan up 40.0
O=C(CSc1nnc(-c2ccco2)n1Cc1ccccc1)NCc1ccccc1	none (no result: Yeast lifespan up, PostGolgi yeast, PostGolgi ctrl)
CC1(C)CC2c3cccc(C(=O)O)c3C(=O)N2c2c1ccc1ccccc21 (configuration not stated)	Yeast lifespan up 48 (no result: PostGolgi yeast, PostGolgi ctrl)
C(=N\NC(=Nc1ccccc1)c1ccccn1)/c1ccccn1	none (no result: PostGolgi yeast, PostGolgi ctrl)
CC(C)(C)C(=O)C(Cc1ccccc1)n1cncn1 (configuration not stated)	PostGolgi yeast 51.1, PostGolgi ctrl 45.4
O=C(CSc1nc2ccccc2c(=O)n1NC(=O)Cc1ccccc1)NCCc1ccccc1	none
COc1ccc(CN(C(=O)CNC(=O)c2ccco2)C(C(=O)NC2CCCC2)c2ccco2)cc1 (configuration not stated)	PostGolgi ctrl 39
O=C1N=C(N2CCN(c3cccc4ccccc34)CC2)S/C1=C/c1cccs1	PostGolgi ctrl 37
O=C(NC(Cc1ccccc1)c1nc2ccccc2[nH]1)C1CC(=O)N(c2ccc3c(c2)OCCO3)C1 (configuration not stated)	none
CC(/C=C/c1cccc([N+](=O)[O-])c1)=N\NC(=O)c1ccncc1	none (no result: PostGolgi yeast, PostGolgi ctrl)
Cc1ccc(NC(=O)C2C(c3ccccc3)C=CC(c3ccccc3)C2C(=O)O)cc1 (configuration not stated)	Yeast lifespan up 30.4
Cn1c(CC(=O)Nc2ccc(Cl)c(Cl)c2)nnc1SCC(=O)N1CCN(c2ccccc2)CC1	PostGolgi ctrl 35.7
CC(C(=O)NCC1CCCO1)N(C(=O)c1snc(C(N)=O)c1N)c1ccccc1 (configuration not stated)	PostGolgi ctrl 30
O=C(CN1CC(c2ccccc2)CC1=O)N/N=C/c1cc(Br)ccc1O (configuration not stated)	none (no result: PostGolgi yeast, PostGolgi ctrl)
O=C(CSc1nnc(Cc2ccccc2)o1)Nc1ccc(Br)cn1	none
CC(C)c1ccc(C2CC(=O)c3cnc(N4CCc5ccccc5C4)nc3C2)cc1 (configuration not stated)	none
CCOC(=O)c1c(NC(=O)CSc2nnc(CNc3ccc(F)cc3)o2)sc(C)c1C	PostGolgi ctrl 38.3
CCc1n[nH]c(=S)n1/N=C/c1cc(Br)c(OC)cc1OC	none (no result: PostGolgi yeast, PostGolgi ctrl)
O=C(CSc1nnc(NCc2ccccc2)s1)c1ccco1	none
CCCn1c(C)cc(C(=O)COC(=O)c2ccc[nH]c2=O)c1C	BB579 growth dn 45 (no result: PostGolgi yeast, PostGolgi ctrl)
N#C/C(=C\c1cn[nH]c1-c1ccc(Cl)cc1)C(=O)NCc1ccccc1	none
CCOC(=O)C1=C(N2CCCCC2)c2cc3c(n2C1=O)CCCC3	PostGolgi ctrl 33
N#C/C(=C\c1ccc([N+](=O)[O-])o1)c1nc2ccccc2[nH]1	BB579 growth dn 67 (no result: PostGolgi yeast, PostGolgi ctrl)
CC(=O)c1sc2nc(-c3ccc(C)cc3)c3c(c2c1N)CCCC3	none (no result: PostGolgi yeast, PostGolgi ctrl)
CC(=O)n1cc(C(C[N+](=O)[O-])SCCN)c2ccccc21 (configuration not stated)	BB579 growth dn 73
Cc1ccc(S(=O)(=O)N2CCN(C(=O)N(c3ccccc3)c3ccccc3)CC2)cc1	PostGolgi ctrl 94
COCc1cc(C)nc(NCCc2ccccc2)c1C#N	none
Cc1ccc(N(CC(O)CN2CCOCC2)S(=O)(=O)c2ccc3ccccc3c2)cc1 (configuration not stated)	none
Cc1cccc(OCc2nnc3n2CCCCC3)c1	none
CCc1ccc(N2C(=O)CC(N(CC3CCCO3)C(=O)/C=C/C(=O)O)C2=O)cc1 (configuration not stated)	none (no result: PostGolgi yeast, PostGolgi ctrl)
CCCCNC(=O)c1cc2n(n1)C(C(F)(F)F)CC(c1ccccc1)N2 (configuration not stated)	PostGolgi ctrl 35
O=c1c(Cl)nc2cc(Cl)ccc2n1CCNc1ncc(C(F)(F)F)cc1Cl	PostGolgi yeast 76, PostGolgi ctrl 99
O=C1CCCN1CCCNc1ncnc2c1cnn2-c1ccc(Cl)cc1	PostGolgi ctrl 38
CC1(C)Oc2ccc(NC(=O)c3ccco3)cc2O1	none
Cc1cccc(Oc2nc(-c3ccccc3)cc(C)c2S(C)(=O)=O)c1C	none
COc1ccc(CN(C(=O)Cc2cccs2)C(C(=O)NC2CCCC2)c2ccncc2)cc1 (configuration not stated)	PostGolgi yeast 38
Cc1ccc2c(c1)cc(CN(Cc1cccs1)C(=O)c1ccco1)c1nnnn12	PostGolgi ctrl 42
Cc1ccc2nc(C(=O)O)c(C(=O)O)nc2c1	none
Cc1nc2cc(-c3cccc(F)c3)nn2c(C)c1CCC(=O)NC(C)CCc1ccco1 (configuration not stated)	PostGolgi yeast 40.7
Cc1ccc(OCC(=O)O/N=C(\N)Cc2ccc(Cl)cc2)cc1	none
Cc1[nH]n(-c2ccccc2)c(=O)c1/C=N/O	none
Cc1ccc(N(CC(O)CN2CCCC2)S(=O)(=O)c2ccc(C)cc2)cc1 (configuration not stated)	PostGolgi ctrl 46
CC(C)CNc1nc(Oc2ccc(=O)n(C)n2)nc(N2CCOCC2)n1	PostGolgi yeast 32
Cc1nc(NC(=O)CN2CCOCC2)sc1-c1ccccc1	none
Cn1c(Cc2cccs2)nnc1SCc1nc2ccccc2[nH]1	none
CC(=O)N(CCC(Cc1ccccc1)c1ccc2c(c1)OCO2)Cc1ccccc1F (configuration not stated)	PostGolgi ctrl 36
O=c1oc2ccccc2cc1-c1ccc(O)cc1	none (no result: PostGolgi yeast, PostGolgi ctrl)
CSCC[C@H](NC(=O)C1CCN(S(=O)(=O)c2ccc(C)cc2)CC1)C(=O)NCc1ccco1	PostGolgi ctrl 31
COc1ccc(C(=O)N2N=C3CC(C)(C)OCC3C2c2ccccc2)cc1 (configuration not stated)	none (no result: PostGolgi yeast, PostGolgi ctrl)
CC(=O)c1cccc(NC(=O)CN(c2ccc(C)cc2)S(=O)(=O)c2cccc3nonc23)c1	PostGolgi ctrl 34.4
COc1ccc(C(C)=O)cc1CSc1nc2cc(Cl)ccc2o1	PostGolgi ctrl 47
O=C(On1c(-c2ccccc2)nc2ccccc2c1=O)c1ccco1	none
O=C(CSc1ccc(Cl)cc1)N1CCN(c2ccc(Cl)cc2[N+](=O)[O-])CC1	PostGolgi ctrl 71.5
Cc1cc2nc(/N=C(\N)NC(=O)N3c4ccccc4Sc4ccccc43)nc(C)c2cc1C	none (no result: PostGolgi yeast, PostGolgi ctrl)
CN(C)C(=O)NC(O)C(Cl)Cl (configuration not stated)	none
Cn1c(C(=O)N2CCN(c3cccc(C(F)(F)F)c3)CC2)cc2sccc21	PostGolgi ctrl 48.1
COc1ccc(C2=Nn3c(nnc3-c3ccc(OC)cc3)SC2)cc1	PostGolgi ctrl 42
CCN(CC(=O)Nc1ccccc1C(=O)OC)S(=O)(=O)c1ccc(OC)cc1	PostGolgi ctrl 40
O=c1[nH]nc(Cc2ccc(Cl)cc2Cl)c2ccccc12	PostGolgi ctrl 47
CCn1c(Sc2ccc(N)cc2Cl)nc2ccccc21	PostGolgi ctrl 45.9
Clc1ccc2[nH]c3c(NCC4CCCO4)ncnc3c2c1 (configuration not stated)	PostGolgi yeast 37
